Reference: ChEMBL document CHEMBL1139413, “Discovery of the first potent and orally efficacious agonist of the orphan G-protein coupled receptor 119” (J Med Chem, 2008)
pEC50, pIC50: −log10 of the molar value. “And” between values parts separate entries of the source, which are not always exact repeats. Equal values may be shown once. The source made the active and inactive calls. The rule behind the calls is not given here.

Key:
[1] = biological target: T1, Glucose-dependent insulinotropic receptor (Homo sapiens, UniProt Q8TDV5); assay: Agonist activity at GPR119 expressed in HEK293 cells assessed as cAMP level by flash plate assay; type: functional, cell-based
T1 sequence (Q8TDV5 whole entry): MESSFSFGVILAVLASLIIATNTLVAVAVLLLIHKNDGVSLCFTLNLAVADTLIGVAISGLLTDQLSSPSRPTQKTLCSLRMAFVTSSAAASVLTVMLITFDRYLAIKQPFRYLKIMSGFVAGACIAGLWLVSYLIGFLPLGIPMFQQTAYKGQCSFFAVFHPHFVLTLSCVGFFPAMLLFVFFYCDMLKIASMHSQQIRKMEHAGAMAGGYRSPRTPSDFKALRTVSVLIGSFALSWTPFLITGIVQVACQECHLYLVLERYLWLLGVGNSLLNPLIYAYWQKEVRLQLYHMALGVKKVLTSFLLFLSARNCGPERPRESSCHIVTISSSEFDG
Summary of the method: (§1)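 HEK293 cells transiently transfected with GPR119; crude plasma membranes prepared 48 h post-transfection. Membrane adenylyl cyclase read by FlashPlate cAMP kit: 15 µg membrane protein, 60 min at room temperature in 20 mM HEPES pH 7.4 with 10 µM GTP, 0.1 mM ATP, 500 µM IBMX, 10 mM phosphocreatine, creatine phosphokinase. cAMP from on-plate standard curve; usually n = 1 or 2.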

[2] = biological target: T1, Glucose-dependent insulinotropic receptor; assay: Agonist activity at […] transfected in Xenopus dermal melanophore assessed as dispersion of melatonin-induced pigmentation; type: functional
Summary of the method: (§2)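 Cultured Xenopus dermal melanophores transiently transfected with GPR119 plasmid, plated in 384-well format. At 48 h post-transfection, pigment aggregated with melatonin (10nM, 1 h), then compounds applied for 1 h. Pigment dispersion read as absorbance (light transmission) to build concentration-response curves; EC50 with log SD, number of determinations given.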

[3] = biological target: T1, Glucose-dependent insulinotropic receptor; assay: Inverse agonist activity at GPR119 expressed in HEK293 cells assessed as cAMP level by flash plate assay; type: functional, cell-based; summary of the method: as §1
Mus musculus [4] = species: Mus musculus; assay: Increase in glucose dependent insulin release in diabetic KK/ay mouse by oral glucose tolerance test; type: functional, organism-based
Rattus norvegicus = assay: Effect on glucose excursion in Sprague-Dawley rat at 30 mg/kg, po by oral glucose tolerance test; type: functional, organism-based; set-up: dose 30 mg/kg
[5] = Half life in Sprague-Dawley rat at 10 mg/kg, po; type: ADME, organism-based; set-up: dose 10 mg/kg, route oral; conditions: in vivo
Summary of the method: (§3)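 Rat oral PK: single 10 mg/kg po dose; plasma tmax, Cmax, AUC, terminal t1/2 determined, with oral bioavailability (%F) also reported.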

[6] = Oral bioavailability in Sprague-Dawley rat at 10 mg/kg; type: ADME, organism-based; conditions: in vivo; summary of the method: as §3
[7] = Cmax in C57BL/6J mouse at 10 mg/kg, po; type: ADME, organism-based; set-up: dose 10 mg/kg, route oral; conditions: in vivo
Summary of the method: (§4)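 Mouse oral PK: C57/bl6J mice given a single 10 mg/kg po dose; plasma exposure profile used to derive tmax, Cmax, AUC (area under exposure curve) and terminal t1/2. No iv arm run in mouse.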

[8] = biological target: T2, Glucose-dependent insulinotropic receptor (Mus musculus) (UniProt Q7TQP3); assay: Agonist activity at mouse GPR119 transfected in Xenopus dermal melanophore assessed as dispersion of melatonin-induced pigmentation; type: functional; summary of the method: as §2
T2 sequence (whole entry): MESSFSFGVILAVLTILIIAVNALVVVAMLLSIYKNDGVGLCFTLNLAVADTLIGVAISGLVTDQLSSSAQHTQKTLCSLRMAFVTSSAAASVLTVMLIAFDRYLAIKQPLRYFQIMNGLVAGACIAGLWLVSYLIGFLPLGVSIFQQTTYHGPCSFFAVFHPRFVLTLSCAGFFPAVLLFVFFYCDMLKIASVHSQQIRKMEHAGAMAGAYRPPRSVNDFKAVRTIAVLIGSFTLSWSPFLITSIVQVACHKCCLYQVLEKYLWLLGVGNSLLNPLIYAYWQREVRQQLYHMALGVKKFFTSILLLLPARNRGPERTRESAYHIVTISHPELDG

[9] = biological target: Voltage-gated inwardly rectifying potassium channel KCNH2 (Homo sapiens, UniProt Q12809); assay: Inhibition of hERG upto 10 uM by patch clamp assay; type: toxicity
Summary of the method: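 hERG channel current measured by patch clamp, compound tested up to 10 µM.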

[10] = AUC in Sprague-Dawley rat at 10 mg/kg, po; type: ADME, organism-based; set-up: dose 10 mg/kg, route oral; conditions: plasma; summary of the method: as §3
[11] = Agonist activity at GPR119 in hamster HIT-T15 cells stimulation of assessed as cAMP production; type: functional, cell-based; conditions: Cricetinae
[12] = Tmax in C57BL/6J mouse at 10 mg/kg, po; type: ADME, organism-based; set-up: dose 10 mg/kg, route oral; conditions: in vivo; summary of the method: as §4
Macaca fascicularis = species: Macaca fascicularis; assay: Agonist activity at cynomolgus monkey GPR119 transfected in Xenopus dermal melanophore assessed as dispersion of melatonin-induced pigmentation; type: functional; summary of the method: as §2
[13] = Half life in C57BL/6J mouse at 10 mg/kg, po; type: ADME, organism-based; set-up: dose 10 mg/kg, route oral; conditions: in vivo; summary of the method: as §4
[14] = biological target: T3, Glucose-dependent insulinotropic receptor (Rattus norvegicus) (UniProt Q7TQN8); assay: Agonist activity at rat GPR119 transfected in Xenopus dermal melanophore assessed as dispersion of melatonin-induced pigmentation; type: functional; summary of the method: as §2
T3 sequence (whole entry): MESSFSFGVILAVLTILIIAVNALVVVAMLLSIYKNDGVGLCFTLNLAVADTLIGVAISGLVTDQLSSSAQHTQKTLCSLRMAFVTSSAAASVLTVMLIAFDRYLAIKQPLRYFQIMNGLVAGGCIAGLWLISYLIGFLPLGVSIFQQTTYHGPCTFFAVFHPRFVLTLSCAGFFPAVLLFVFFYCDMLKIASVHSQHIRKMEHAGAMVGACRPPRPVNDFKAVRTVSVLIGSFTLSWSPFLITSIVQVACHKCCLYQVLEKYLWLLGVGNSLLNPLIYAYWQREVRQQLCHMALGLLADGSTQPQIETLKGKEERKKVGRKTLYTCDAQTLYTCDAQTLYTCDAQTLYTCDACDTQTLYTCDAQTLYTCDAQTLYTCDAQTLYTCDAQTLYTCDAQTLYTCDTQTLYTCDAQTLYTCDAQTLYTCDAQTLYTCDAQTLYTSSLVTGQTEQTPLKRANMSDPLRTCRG

[15] = AUC in C57BL/6J mouse at 10 mg/kg, po; type: ADME, organism-based; set-up: dose 10 mg/kg, route oral; conditions: plasma; summary of the method: as §4
[16] = Inhibition of cytochrome
Mus musculus [17] = assay: Increase in glucose dependent insulin release in wild type C57BL/6J mouse at 20 mg/kg, po by oral glucose tolerance test; type: functional, organism-based; set-up: dose 20 mg/kg
Canis lupus familiaris = species: Canis lupus familiaris; assay: Agonist activity at dog GPR119 transfected in Xenopus dermal melanophore assessed as dispersion of melatonin-induced pigmentation; type: functional; summary of the method: as §2
[18] = Tmax in Sprague-Dawley rat at 10 mg/kg, po; type: ADME, organism-based; set-up: dose 10 mg/kg, route oral; conditions: in vivo; summary of the method: as §3
Mus musculus [19] = assay: Increase in glucose dependent insulin release in GPR119 deficient C57BL/6J mouse at 20 mg/kg, po by oral glucose tolerance test; type: functional, organism-based; set-up: dose 20 mg/kg
[20] = Cmax in Sprague-Dawley rat at 10 mg/kg, po; type: ADME, organism-based; set-up: dose 10 mg/kg, route oral; conditions: in vivo; summary of the method: as §3

Voltage-gated inwardly rectifying potassium channel KCNH2, sequence (Q12809 whole entry): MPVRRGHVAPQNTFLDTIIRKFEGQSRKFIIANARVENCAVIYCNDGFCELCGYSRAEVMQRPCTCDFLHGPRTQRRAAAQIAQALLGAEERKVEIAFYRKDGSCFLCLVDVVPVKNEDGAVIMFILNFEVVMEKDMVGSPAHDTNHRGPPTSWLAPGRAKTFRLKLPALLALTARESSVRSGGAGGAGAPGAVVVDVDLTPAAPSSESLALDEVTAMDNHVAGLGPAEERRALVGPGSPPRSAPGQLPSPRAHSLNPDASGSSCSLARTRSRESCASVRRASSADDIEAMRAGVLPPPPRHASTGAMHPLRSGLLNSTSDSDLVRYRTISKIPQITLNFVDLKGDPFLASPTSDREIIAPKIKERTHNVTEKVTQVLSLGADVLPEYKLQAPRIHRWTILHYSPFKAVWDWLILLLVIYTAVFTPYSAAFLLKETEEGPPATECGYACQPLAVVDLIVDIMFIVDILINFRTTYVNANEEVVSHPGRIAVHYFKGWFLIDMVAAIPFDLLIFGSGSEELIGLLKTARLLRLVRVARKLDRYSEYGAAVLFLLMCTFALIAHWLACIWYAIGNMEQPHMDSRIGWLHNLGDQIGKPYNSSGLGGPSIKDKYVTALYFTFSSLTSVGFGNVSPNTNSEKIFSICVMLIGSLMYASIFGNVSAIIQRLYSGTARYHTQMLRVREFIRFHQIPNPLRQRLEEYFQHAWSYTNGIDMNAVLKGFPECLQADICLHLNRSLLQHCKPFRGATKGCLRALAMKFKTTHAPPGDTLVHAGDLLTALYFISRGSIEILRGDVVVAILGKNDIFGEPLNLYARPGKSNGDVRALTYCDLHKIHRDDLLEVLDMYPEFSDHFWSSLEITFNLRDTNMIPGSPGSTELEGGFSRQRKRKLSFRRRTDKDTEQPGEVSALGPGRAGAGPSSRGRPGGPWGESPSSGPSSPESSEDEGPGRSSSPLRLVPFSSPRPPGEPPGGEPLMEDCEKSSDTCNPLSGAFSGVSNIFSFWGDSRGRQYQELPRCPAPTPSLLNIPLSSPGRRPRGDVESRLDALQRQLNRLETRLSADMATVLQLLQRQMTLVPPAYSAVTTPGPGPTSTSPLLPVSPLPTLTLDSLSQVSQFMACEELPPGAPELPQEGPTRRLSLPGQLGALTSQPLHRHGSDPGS

CCOC(=O)C1CCN(c2ncnc(Nc3ccc(S(C)(=O)=O)cc3)c2[N+](=O)[O-])CC1
pEC50 [1]: 5.92

CCCS(=O)(=O)c1ccc(Nc2ncnc(N3CCC(c4nc(C(C)C)no4)CC3)c2[N+](=O)[O-])cc1
pEC50 [2]: 8.33

CCOC(=O)C1CCN(c2ncnc(Nc3ccc(-n4cncn4)cc3)c2[N+](=O)[O-])CC1
pEC50 [1]: 6.40

CCS(=O)(=O)c1ccc(Nc2ncnc(N3CCC(c4nc(C(C)C)no4)CC3)c2[N+](=O)[O-])cc1
pEC50 [2]: 7.77

CC(C)c1nc(C2CCN(c3ncnc(Nc4ccc(S(=O)(=O)C(C)C)cc4F)c3[N+](=O)[O-])CC2)[o+][n-]1
pEC50 [2]: 8.10

CS(=O)(=O)c1ccc(Nc2ncnc(N3CCC(c4nc(-c5cccc(C(F)(F)F)c5)no4)CC3)c2[N+](=O)[O-])cc1
pEC50 [2]: 7.62

CC(C)c1noc(C2CCN(c3ncnc(Nc4ccc(S(C)(=O)=O)c(F)c4)c3[N+](=O)[O-])CC2)n1
pEC50 [2]: 8.47

CCOC(=O)C1CCN(c2ncnc(Oc3ccc(S(C)(=O)=O)cc3)c2[N+](=O)[O-])CC1
pEC50 [1]: 5.72

CC(C)c1noc(C2CCN(c3ncnc(Nc4ccc(S(C)(=O)=O)cc4)c3[N+](=O)[O-])CC2)n1
pEC50 [2]: 8.24

CCS(=O)(=O)c1ccc(Nc2ncnc(N3CCC(c4nc(C(C)C)[n-][o+]4)CC3)c2[N+](=O)[O-])c(F)c1
pEC50 [2]: 8.15

CCSc1ccc(Nc2ncnc(N3CCC(c4nc(C(C)C)no4)CC3)c2[N+](=O)[O-])cc1
pEC50 [2]: 6.96

CCc1noc(C2CCN(c3ncnc(Nc4ccc(S(C)(=O)=O)cc4)c3[N+](=O)[O-])CC2)n1
pEC50 [2]: 8.00

CCOC(=O)C1CCN(c2ncnc(Oc3ccc(OCCOC)cc3)c2[N+](=O)[O-])CC1
pIC50 [3]: 6.30

CCOC(=O)C1CCN(c2ncnc(Oc3ccc(Br)cc3)c2[N+](=O)[O-])CC1
pIC50 [3]: 7.30

CC(C)c1noc(C2CCN(c3ncnc(Nc4ccc(S(=O)(=O)C(C)C)cc4)c3[N+](=O)[O-])CC2)n1
pEC50 [2]: 8.11

CCOC(=O)C1CCN(c2ncnc(Oc3ccc(-n4cncn4)cc3)c2[N+](=O)[O-])CC1
pEC50 [1]: 5.60

CCCc1noc(C2CCN(c3ncnc(Nc4ccc(S(C)(=O)=O)cc4)c3[N+](=O)[O-])CC2)n1
pEC50 [2]: 6.37

CC(C)(C)c1noc(C2CCN(c3ncnc(Nc4ccc(S(C)(=O)=O)cc4)c3[N+](=O)[O-])CC2)n1
pEC50 [2]: 8.82

CC[S+]([O-])c1ccc(Nc2ncnc(N3CCC(c4nc(C(C)C)no4)CC3)c2[N+](=O)[O-])cc1 (stereo not drawn)
pEC50 [2]: 7.77

CC(C)c1noc(C2CCN(c3ncnc(Nc4ccc(S(C)(=O)=O)cc4F)c3[N+](=O)[O-])CC2)n1
Activity (Mus musculus [4]): Active | Activity (Rattus norvegicus): inactive | half-life [5]: 1.1 h | bioavailability [6]: 12% | Cmax [7]: 4980 ng/mL | Activity [8]: 12 nM | Activity [9]: Not Active | AUC [10]: 263 ng·h/mL | pEC50 [11]: 8.33 | pEC50 [2]: 9.17 | Tmax [12]: 0.5 h | Activity (Macaca fascicularis): 0.4 nM | half-life [13]: 3.4 h | Activity [14]: 14 nM | AUC [15]: 19800 ng·h/mL | Activity [16]: inactive | Activity (Mus musculus [17]): Active | Activity (Canis lupus familiaris): 1.6 nM | Tmax [18]: 1 h | Activity (Mus musculus [19]): inactive | Cmax [20]: 126 ng/mL and 250 nM

CS(=O)(=O)c1ccc(Nc2ncnc(N3CCC(c4nc(CC5CC5)no4)CC3)c2[N+](=O)[O-])cc1
pEC50 [2]: 6.80

CCOC(=O)C1CCN(c2ncnc(Oc3cc(C(F)(F)F)nn3C)c2[N+](=O)[O-])CC1
pIC50 [3]: 7.08

CCOC(=O)C1CCN(c2ncnc(Oc3ccc(C(=O)CC(=O)OC)cc3)c2[N+](=O)[O-])CC1
pEC50 [1]: 6.00

CS(=O)(=O)c1ccc(Nc2ncnc(N3CCC(c4nc(-c5cccnc5)[n-][o+]4)CC3)c2[N+](=O)[O-])cc1
pEC50 [2]: 6.18

CCOC(=O)C1CCN(c2ncnc(Oc3ccc(CCC(C)=O)cc3)c2[N+](=O)[O-])CC1
pEC50 [1]: 5.77

CS(=O)(=O)c1ccc(Nc2ncnc(N3CCC(c4nc(C5CC5)no4)CC3)c2[N+](=O)[O-])cc1
pEC50 [2]: 7.60

Cc1noc(C2CCN(c3ncnc(Nc4ccc(S(C)(=O)=O)cc4)c3[N+](=O)[O-])CC2)n1
pEC50 [2]: 6.59

CCOC(=O)C1CCN(c2ncnc(Oc3ccc(S(N)(=O)=O)cc3)c2[N+](=O)[O-])CC1
pEC50 [1]: 5.52
